System: Bovine brain tubulin
Assay: turbidimetric tubulin assembly
Assay type: biochemical, Bos taurus
Settings: read-out: IC50 ± SD [μM]^[a]; 10 μM tubulin, glutamate buffer, GTP, 30°C, 20 min
Outline: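 Purified bovine brain tubulin was preincubated with varying test-compound concentrations in glutamate buffer at 30°C, then cooled to 0°C. GTP was added, and mixtures went into 0°C cuvettes and were warmed to 30°C. Assembly was followed turbidimetrically in a recording spectrophotometer. IC50 was the concentration that cut the extent of assembly by 50% after 20 min.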

Row | SMILES | IC50 [µM]
2 | COc1cc(C(=O)c2cc3cc(N)cc(OC)c3o2)cc(OC)c1OC [3i, (5-Amino-7-methoxybenzo[b]furan-2-yl)(3,4,5-trimethoxyphenyl)methanone] | 3.1 ± 0.2
3 | COc1cc2oc(C(=O)c3cc(OC)c(OC)c(OC)c3)cc2cc1N [3g, (5-Amino-6-methoxybenzo[b]furan-2-yl)(3,4,5-trimethoxyphenyl)methanone] | 1.4 ± 0.01
4 | C=C(Br)C(=O)Nc1cccc2oc(C(=O)c3cc(OC)c(OC)c(OC)c3)cc12 [4a, 2-Bromo-N-[2-(3,4,5-trimethoxybenzoyl)-1-benzo[b]furan-4-yl]acrylamide] | > 40
5 | COc1cc2oc(C(=O)c3cc(OC)c(OC)c(OC)c3)c(C)c2cc1N [3h, (5-Amino-3-methyl-6-methoxybenzo[b]furan-2-yl)(3,4,5-trimethoxyphenyl)methanone] | 0.56 ± 0.08
6 | COc1cc(C(=O)c2oc3c(OC)cc(N)cc3c2C)cc(OC)c1OC [3j, (5-Amino-3-methyl-7-methoxybenzo[b]furan-2-yl)(3,4,5-trimethoxyphenyl)methanone] | 1.6 ± 0.1
